Source: PubChem
FN deposition inh: fibronectin deposition inhibition; AH1F fibroblasts, Alexa488-fibronectin deposition fluorescence, overnight; inhibition, % at 12.6 µM; 350,000 tested, 0.086% active;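 active = mean inhibition across replicates of 30% or more, regardless of how many single replicates reach that level; inconclusive = mean under 30% yet at least half of replicates reach 30%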;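 also: positive control wells lacked labelled fibronectin entirely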
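Assay system: AH1F fibroblasts assembling fluorescent fibronectin matrix; Amount: 10000 AH1F cells per well; Buffer or medium: DMEM, 2% serum; Probe or stimulus: Alexa488-fibronectin, 24 nM final in well; Doses: single compound dose, delivered by pin transfer; Incubation: 1 h adhesion, overnight exposure; Measured by: fluorescence 485/525 nm; Read-out: fibronectin deposition inhibition.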
LGR2 antag: Drosophila LGR2 receptor signaling inhibition; HEK293 LGR2, CRE-luciferase, bursicon-stimulated, 4 h; inhibition, % at 9.99 µM; 380,000 tested, 0.35% active; AID 720647;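 active = drop in luminescence signal, shown as inhibition above about 50% in the replicate tests, limit read from the data, passing the limit was not always enough; inconclusive = probably only some replicates passing the limit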;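 also: agonist challenge used bursicon conditioned medium at about half maximal strength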
XiGFP reactiv: X-chromosome reactivation activator | XiGFP mouse fibroblasts, % GFP-positive cells imaging, 3 d; cells co-treated with 5-aza-dC sensitizer; scaled so ellipticine positive control = 100% | activation, % at 7.58 µM | 360,000 tested, 0.055% active;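 active = mean normalized replicate activation at least 10% and every replicate at or above 10%; inconclusive = only one of the two criteria met; inactive = mean below 10% and not all replicates reach 10%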;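 also: 0% = median of on-plate neutral control wells and 100% = ellipticine 6 µM median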
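Assay system: SV40-immortalized XiGFP fibroblast cells, line 68-5-11; buffer or medium: DMEM plus 5-aza-dC sensitizer; compound: one concentration, pinned; timing: compounds 3 days, fix/stain 15 min at room temperature; benchmarks: positive control ellipticine, 6 µM final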
TROY NFkB inh: blocks TROY-dependent signaling in reporter cells | Q293 LMP1-TROYcd NF-kB luciferase reporter, 4 h | inhibition, % at 10 µM | 360,000 tested, 0.98% active | AID 1347056;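 active = compounds whose plate-normalised and pattern-corrected inhibition of the luciferase reporter signal at the single screening dose is 50% or more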
TWEAK Fn14 block: TWEAK-Fn14 signaling inhibition; TWEAK-stimulated Fn14 reporter cells, luciferase luminescence, 8 h; inhibition, % at 10 µM; 360,000 tested, 2% active; in the data active = inhibition above about 50%
EWS-Fli inh: blocks EWS/Fli oncoprotein-driven transcription; A673 NR0B1-luciferase reporter, viability-normalised; inhibition, % at 12.6 µM; 350,000 tested, 0.67% active;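 active = mean inhibition of at least 50% after viability correction, with every replicate also passing that limit; inconclusive = mean reaches 50% but only one of two replicates passes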;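 also: firefly luciferase signal divided by Alamar Blue viability fluorescence both relative to DMSO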
* = called active by the depositor. Sampled rows, rich in hits. Any-hit rate of the full collection: about 2.3%.

`Cc1ccc(Cl)cc1NC(=S)N/N=C/c1cccc2ccccc12` gave FN deposition inh -5.3, LGR2 antag 0.1, XiGFP reactiv 0.9, TROY NFkB inh 21.4, TWEAK Fn14 block -18.8 and EWS-Fli inh 53.1*.
Screening Cc1ccccc1OCC(=O)Nc1sc2c(c1C#N)CC(C)(C)NC2(C)C returned FN deposition inh 2.0, LGR2 antag -26.2, XiGFP reactiv 0.1, TROY NFkB inh 7.5, TWEAK Fn14 block 30.7 and EWS-Fli inh 6.2.
`COc1ccccc1C(=O)NNC(=O)c1cccc(O)c1` gave FN deposition inh 0.3, LGR2 antag 39.1, XiGFP reactiv -0.1, TROY NFkB inh -11.4, TWEAK Fn14 block 38.6 and EWS-Fli inh -9.4.
Screening C[C@@H]1CCCCO[C@@H](CN(C)C(=O)Nc2ccccc2)[C@H](C)CN([C@H](C)CO)C(=O)c2cc(NC(=O)C3CCCCC3)ccc2O1 returned EWS-Fli inh 3.2.
`CCCNC(=O)Nc1ccc2c(c1)C(=O)N(C)C[C@H](OC)[C@@H](C)CN(C(=O)C1CC1)[C@H](C)CO2` gave FN deposition inh -4.0, LGR2 antag 4.1, XiGFP reactiv -0.4 and EWS-Fli inh -14.4.
COc1cc(C(=O)N2CCN(c3cc(Cl)ccc3Cl)CC2)cc(OC)c1OC was read as FN deposition inh -7.8, LGR2 antag 21.0, XiGFP reactiv 0.7, TROY NFkB inh -1.5, TWEAK Fn14 block 29.4 and EWS-Fli inh 59.8*.
For CC1=C(C(=O)OCc2ccc3c(c2)OCO3)C(c2ccc(Cl)cc2)NC(=O)N1 (stereo unspecified) the results were LGR2 antag 39.0, TROY NFkB inh 70.2*, TWEAK Fn14 block 94.2* and EWS-Fli inh 35.5.
CN(C)c1ccc(-c2nc3cc(N)ccc3o2)cc1 was read as FN deposition inh -6.2, LGR2 antag inconclusive, XiGFP reactiv 0.0, TROY NFkB inh -29.1, TWEAK Fn14 block 73.6* and EWS-Fli inh 65.2*.
Screening CCC(=O)N1C[C@@H](C)[C@H](OC)CN(C)C(=O)c2ccc(NC(=O)Nc3ccc(Cl)cc3)cc2OC[C@@H]1C returned FN deposition inh 7.3, LGR2 antag -16.2, XiGFP reactiv 0.0 and EWS-Fli inh -0.4.
CN1c2ccc(C#Cc3cccnc3)cc2[C@H]2[C@H](CCN2S(=O)(=O)c2ccc(F)cc2)[C@@H]1CO was read as FN deposition inh 14.0, LGR2 antag -11.9, XiGFP reactiv 0.1 and EWS-Fli inh 17.1.
`Fc1cccc(Cc2c(-c3ccco3)nc3ccc(Cl)cn23)c1` gave TROY NFkB inh -3.6 and TWEAK Fn14 block 54.0*.
`CCOC(=O)Nc1cc(C(=O)OCC)c(C)nc1C` gave TWEAK Fn14 block 76.2*.
COC(=O)C[C@H]1CC[C@H]2[C@H](COc3ccc(NC(=O)Nc4cccc(F)c4)cc3C(=O)N2C)O1 was read as FN deposition inh -7.3, LGR2 antag -1.2, XiGFP reactiv -0.1 and EWS-Fli inh 12.3.
Cc1ccc(-c2csc(N/N=C/c3ccco3)n2)cc1 was read as FN deposition inh 0.6, LGR2 antag -77.1, TROY NFkB inh -11.8 and TWEAK Fn14 block 3.7.
CCOc1ccccc1-n1c(SCC(=O)Nc2ccccc2C(=O)O)nc2ccccc2c1=O was read as FN deposition inh -6.4, LGR2 antag 40.5, XiGFP reactiv 0.0, TROY NFkB inh 77.9*, TWEAK Fn14 block 92.3* and EWS-Fli inh 12.7.
For C[C@@H]1CN([C@H](C)CO)C(=O)c2cc(-c3ccccc3)cnc2O[C@H]1CN(C)C(=O)c1cccc(F)c1 the results were FN deposition inh 6.7, LGR2 antag -7.9, XiGFP reactiv 0.0 and EWS-Fli inh 1.2.
`C=CCSc1nnc(NC(=O)COc2ccc3ccccc3c2)s1` gave LGR2 antag 1.5, TROY NFkB inh -27.3, TWEAK Fn14 block -25.6 and EWS-Fli inh 3.8.
`O=[N+]([O-])c1ccc(Nc2nc(N/N=C\c3ccc4c(c3)OCO4)nc(N3CCCCC3)n2)cc1` gave FN deposition inh -0.8, TROY NFkB inh 11.6 and TWEAK Fn14 block 54.5*.
For C[C@H](CO)N1C[C@H](C)[C@H](CN(C)C(=O)c2ccc3c(c2)OCO3)Oc2cc(-c3ccncc3)ccc2S1(=O)=O the results were LGR2 antag 1.0, XiGFP reactiv 0.4 and EWS-Fli inh 2.4.
Screening Oc1ccc(C[C@H]2CNC(=S)N2CC2CCCN2C[C@H](Cc2ccc(O)cc2)N2C[C@H](Cc3ccc(O)cc3)N(CC3CCCCCC3)C2=S)cc1 (stereo partly specified) returned LGR2 antag 10.1, XiGFP reactiv 0.0, TROY NFkB inh 35.3, TWEAK Fn14 block 88.6* and EWS-Fli inh 41.9.
`COC(=O)C1=CN(c2ccc3c(c2)OCO3)C(N)=C(C#N)C1c1ccc(-c2ccccc2)cc1` (stereo unspecified) gave FN deposition inh 2.0, LGR2 antag -23.2, XiGFP reactiv 0.8 and EWS-Fli inh 66.9*.
C[C@@H]1CCCCO[C@H](CN(C)C(=O)Nc2ccccc2)[C@H](C)CN([C@@H](C)CO)C(=O)c2cc(NS(=O)(=O)c3ccc(Cl)cc3)ccc2O1 was read as FN deposition inh -5.2, LGR2 antag -17.0, XiGFP reactiv 0.0 and EWS-Fli inh 7.0.
`Cc1ccc(C(=O)O)cc1N1C(=O)c2cccc3c([N+](=O)[O-])ccc(c23)C1=O` gave FN deposition inh -13.7, LGR2 antag -3.5, XiGFP reactiv 2.9, TROY NFkB inh -20.3, TWEAK Fn14 block 13.0 and EWS-Fli inh 17.4.
CC1(C)C=Cc2c(ccc3c2OC[C@H](c2ccc(O)cc2O)C3)O1 was read as FN deposition inh 3.0, LGR2 antag -38.1, XiGFP reactiv 0.0, TROY NFkB inh -15.6, TWEAK Fn14 block 9.5 and EWS-Fli inh -71.1.
For Nn1c(SCc2ccc([N+](=O)[O-])cc2)nc2ccccc2c1=O the results were FN deposition inh -6.4, LGR2 antag -6.5, XiGFP reactiv -0.1, TROY NFkB inh -5.1, TWEAK Fn14 block -1.7 and EWS-Fli inh -3.4.
For CCCC#Cc1cnc2c(c1)C(=O)N([C@H](C)CO)C[C@@H](C)[C@H](CN(C)C(=O)c1ccc(F)cc1)O2 the results were LGR2 antag 13.2, XiGFP reactiv -1.1 and EWS-Fli inh 2.5.
For COC(=O)C1=C(C(=O)OC)[C@@H]2N(C)c3ccc(OC)cc3[C@@]23C[C@@H](C(=O)OC)N(C(=O)c2ccc(Br)cc2)C3=N1 the results were FN deposition inh -7.9, LGR2 antag 1.2, XiGFP reactiv 0.0, TROY NFkB inh 18.9, TWEAK Fn14 block 53.4* and EWS-Fli inh 3.0.
C[C@H](CO)N1C[C@H](C)[C@H](CN(C)C)Oc2ccc(NC(=O)Cc3ccccc3)cc2C1=O was read as LGR2 antag -5.1, XiGFP reactiv 1.8 and EWS-Fli inh -6.7.
For CN(C)CCCNc1cc(O)c2ncccc2c1 the results were FN deposition inh 1.4, LGR2 antag 96.9*, XiGFP reactiv 0.0, TROY NFkB inh -33.3, TWEAK Fn14 block 6.0 and EWS-Fli inh -6.9.
